Active and inactive are the calls of the source. No rule for the calls is given here.
Columns and labels:
[1] = system: K562; assay: Cytostatic activity against human K562 cells after 72 hrs by MTT assay; format: functional, cell-based; details: K562, 72 h
Summary of the method: (§1)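 IC50 is the concentration that cuts cell growth by 50%, read by quantitative metabolic MTT staining after a 3-day treatment. The resistant sublines were made by raising the concentration of the cytotoxic drug step by step. CEM-DNR-bulk (daunorubicin-selected) stably overexpresses mrp-1. K562-TAX (paclitaxel-selected) expresses only mdr-1. HCT116p53−/− carries null p53 alleles. BJ and MRC-5 are nonmalignant fibroblasts.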

[2] = system: Enterococcus faecalis; assay: Antibacterial activity against Enterococcus faecalis CCM 4224 after 24 hrs; format: functional, organism-based
[3] = system: HCT-116; assay: Cytostatic activity against human HCT116 cells after 72 hrs by MTT assay; format: functional, cell-based; details: HCT-116, 72 h; summary of the method: as §1
[4] = Cytostatic activity against human CEM-DNR-bulk cells after 72 hrs by MTT assay; format: functional, cell-based; summary of the method: as §1
[5] = system: Pseudomonas aeruginosa; assay: Antibacterial activity against Pseudomonas aeruginosa CCM 3955 after 24 hrs; format: functional, organism-based
[6] = system: Hepatitis C virus; assay: Antiviral activity against Hepatitis C virus subtype 2a infected in human HuH7 cells; format: functional, organism-based, Hepacivirus hominis; details: genotype 2a, Huh-7
[7] = system: MRC5; assay: Cytostatic activity against human MRC5 cells after 72 hrs by MTT assay; format: ADME, cell-based; details: MRC5, 72 h; summary of the method: as §1
[8] = system: Pseudomonas aeruginosa; assay: Antibacterial activity against multi-resistant Pseudomonas aeruginosa A/16575 after 24 hrs; format: functional, organism-based
[9] = Cytotoxicity against human HuH7 cells infected with Hepatitis C virus subtype 1b; format: cell-based, Huh-7
[10] = system: CCRF-CEM; assay: Cytostatic activity against human CCRF-CEM cells after 72 hrs by MTT assay; format: functional, cell-based; summary of the method: as §1
[11] = system: BJ; assay: Cytostatic activity against human BJ cells after 72 hrs by MTT assay; format: ADME, cell-based; summary of the method: as §1
[12] = system: K562; assay: Cytostatic activity against paclitaxel-resistant human K562 cells after 72 hrs by MTT assay; format: functional, cell-based; details: K562, 72 h; summary of the method: as §1
[13] = system: Pichia kudriavzevii; assay: Antifungal activity against Candida crusei after 48 hrs; format: functional, organism-based
[14] = system: Candida albicans; assay: Antifungal activity against Candida albicans after 48 hrs; format: functional, organism-based
[15] = system: A549; assay: Cytostatic activity against human A549 cells after 72 hrs by MTT assay; format: functional, cell-based; details: A549, 72 h; summary of the method: as §1
[16] = system: Staphylococcus haemolyticus; assay: Antibacterial activity against methicillin-resistant Staphylococcus haemolyticus A/16568 after 24 hrs; format: functional, organism-based
[17] = system: HCT-116; assay: Cytostatic activity against p53-deficient human HCT116 cells after 72 hrs by MTT assay; format: functional, cell-based; details: HCT-116, 72 h; summary of the method: as §1
[18] = system: Candida parapsilosis; assay: Antifungal activity against Candida parapsilosis after 48 hrs; format: functional, organism-based
[19] = system: Hepatitis C virus; assay: Antiviral activity against Hepatitis C virus subtype 1b infected in human HuH7 cells; format: functional, organism-based, Hepacivirus hominis; details: genotype 1b, Huh-7
[20] = system: HL-60; assay: Antiproliferative activity against human HL60 cells after 72 hrs by XTT assay; format: functional, cell-based; details: HL-60, 72 h
Summary of the method: (§2)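 Antiproliferative test on HL-60 promyelocytic leukemia and HeLa S3 cervical carcinoma cells growing in liquid suspension.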

[21] = Cytotoxicity against human HuH7 cells infected with Hepatitis C virus subtype 2a; format: cell-based, Huh-7
[22] = system: Staphylococcus aureus; assay: Antibacterial activity against Staphylococcus aureus CCM 3953 after 24 hrs; format: functional, organism-based
[23] = system: Candida tropicalis; assay: Antifungal activity against Candida tropicalis after 48 hrs; format: functional, organism-based
[24] = Antiproliferative activity against human HeLaS3 cells after 72 hrs by XTT assay; format: functional, cell-based; details: HeLa S3, 72 h; summary of the method: as §2
[25] = system: Escherichia coli; assay: Antibacterial activity against multi-resistant Escherichia coli C/16702 after 24 hrs; format: functional, organism-based
[26] = system: Staphylococcus aureus; assay: Antibacterial activity against methicillin-resistant Staphylococcus aureus MRSA 4591 after 24 hrs; format: functional, organism-based
[27] = system: HepG2; assay: Antiproliferative activity against human HepG2 cells after 72 hrs by XTT assay; format: functional, cell-based; details: HepG2, 72 h
[28] = system: Escherichia coli; assay: Antibacterial activity against Escherichia coli CCM 3954 after 24 hrs; format: functional, organism-based

Row | Structure (SMILES) | IC50 [1] | Activity [2] | IC50 [3] | IC50 [4] | Activity [5] | EC50 [6] | IC50 [7] | Activity [8] | CC50 [9] | IC50 [10] | IC50 [11] | IC50 [12] | Activity [13] | Activity [14] | IC50 [15] | Activity [16] | IC50 [17] | Activity [18] | EC50 [19] | IC50 [20] | other results
1 | C#Cc1cn([C@@H]2O[C@H](CO)[C@@H](O)[C@H]2O)c2ncnc(OC)c12 | 0.3 µM | inactive | 4.06 µM | 3.49 µM | inactive | > 44 µM | > 100 µM | inactive | > 44 µM | > 20 µM | 98.4 µM | 0.38 µM | inactive | inactive | 8.16 µM | inactive | 5.14 µM | inactive | 0.18 µM | 0.19 µM | CC50 [21]: > 44 µM; Activity [22]: inactive; Activity [23]: inactive; IC50 [24]: 1.73 µM; Activity [25]: inactive; Activity [26]: inactive; IC50 [27]: 12.7 µM; Activity [28]: inactive
2 | CNc1ncnc2c1c(I)cn2[C@@H]1O[C@H](CO)[C@@H](O)[C@H]1O | > 100 µM | inactive | > 100 µM | > 20 µM | inactive | > 44 µM | > 100 µM | inactive | > 44 µM | > 100 µM | > 100 µM | > 20 µM | inactive | inactive | > 100 µM | inactive | > 100 µM | inactive | > 44 µM | > 20 µM | CC50 [21]: > 44 µM; Activity [22]: inactive; Activity [23]: inactive; IC50 [24]: > 20 µM; Activity [25]: inactive; Activity [26]: inactive; IC50 [27]: > 20 µM; Activity [28]: inactive
3 | O=c1[nH]cnc2c1c(-c1ccsc1)cn2[C@@H]1O[C@H](CO)[C@@H](O)[C@H]1O | > 20 µM | inactive | > 20 µM | > 20 µM | inactive | > 44 µM | > 100 µM | inactive | > 44 µM | 14.5 µM | > 100 µM | > 20 µM | inactive | inactive | > 20 µM | inactive | > 20 µM | inactive | 14.3 µM | 12 µM | CC50 [21]: > 44 µM; Activity [22]: inactive; Activity [23]: inactive; IC50 [24]: > 20 µM; Activity [25]: inactive; Activity [26]: inactive; IC50 [27]: > 15 µM; Activity [28]: inactive
4 | Cc1ncnc2c1c(I)cn2[C@@H]1O[C@H](CO)[C@@H](O)[C@H]1O | 17.8 µM | inactive | 4.72 µM | 12.6 µM | inactive | 8.75 µM | 13.3 µM | inactive | 20.9 µM | 5.48 µM | > 100 µM | > 20 µM | inactive | inactive | 12.2 µM | inactive | 7.57 µM | inactive | 2.16 µM | 2.65 µM | CC50 [21]: 13.8 µM; Activity [22]: inactive; Activity [23]: inactive; IC50 [24]: 4.08 µM; Activity [25]: inactive; Activity [26]: inactive; IC50 [27]: 3.46 µM; Activity [28]: inactive
5 | Cc1ncnc2c1c(-c1ccsc1)cn2[C@@H]1O[C@H](CO)[C@@H](O)[C@H]1O | 0.32 µM | inactive | 0.46 µM | 8.56 µM | inactive | > 44 µM | > 100 µM | inactive | > 44 µM | 11.2 µM | 96.9 µM | 5.55 µM | inactive | inactive | > 20 µM | inactive | 1.43 µM | inactive | 4.47 µM | 0.35 µM | CC50 [21]: > 44 µM; Activity [22]: inactive; Activity [23]: inactive; IC50 [24]: 14.3 µM; Activity [25]: inactive; Activity [26]: inactive; IC50 [27]: 4.72 µM; Activity [28]: inactive
6 | COc1ncnc2c1ccn2[C@@H]1O[C@H](CO)[C@@H](O)[C@H]1O | > 20 µM | inactive | > 20 µM | > 20 µM | inactive | > 44 µM | > 100 µM | inactive | > 44 µM | > 20 µM | > 100 µM | > 20 µM | inactive | inactive | > 20 µM | inactive | > 20 µM | inactive | > 44 µM | > 20 µM | CC50 [21]: > 44 µM; Activity [22]: inactive; Activity [23]: inactive; IC50 [24]: > 20 µM; Activity [25]: inactive; Activity [26]: inactive; IC50 [27]: > 20 µM; Activity [28]: inactive
7 | Nc1nc2c(c(-c3ccsc3)cn2[C@@H]2O[C@H](CO)[C@@H](O)[C@H]2O)c(=O)[nH]1 | > 20 µM | inactive | > 20 µM | > 20 µM | inactive | > 44 µM | > 100 µM | inactive | > 44 µM | > 20 µM | > 100 µM | 18.3 µM | inactive | inactive | > 20 µM | inactive | > 20 µM | inactive | > 44 µM | > 20 µM | CC50 [21]: > 44 µM; Activity [22]: inactive; Activity [23]: inactive; IC50 [24]: > 20 µM; Activity [25]: inactive; Activity [26]: inactive; IC50 [27]: > 20 µM; Activity [28]: inactive
8 | CSc1ncnc2c1c(I)cn2[C@@H]1O[C@H](CO)[C@@H](O)[C@H]1O | 10.5 µM | inactive | > 20 µM | > 20 µM | inactive | > 44 µM | > 100 µM | inactive | > 44 µM | > 20 µM | 86.1 µM | 7.73 µM | inactive | inactive | > 20 µM | inactive | > 20 µM | inactive | 19.2 µM | 0.05 µM | CC50 [21]: > 44 µM; Activity [22]: inactive; Activity [23]: inactive; IC50 [24]: 0.25 µM; Activity [25]: inactive; Activity [26]: inactive; IC50 [27]: > 20 µM; Activity [28]: inactive
9 | Nc1nc(N)c2c(-c3cc4ccccc4o3)cn([C@@H]3O[C@H](CO)[C@@H](O)[C@H]3O)c2n1 | 18.6 µM | inactive | > 20 µM | > 20 µM | inactive | 11.5 µM | 78.5 µM | inactive | > 44 µM | > 20 µM | > 100 µM | > 20 µM | inactive | inactive | > 20 µM | inactive | 14 µM | inactive | 5.58 µM | > 15 µM | CC50 [21]: > 44 µM; Activity [22]: inactive; Activity [23]: inactive; IC50 [24]: > 20 µM; Activity [25]: inactive; Activity [26]: inactive; IC50 [27]: > 20 µM; Activity [28]: inactive

Reference: ChEMBL document CHEMBL3124843, “Synthesis, cytostatic, antimicrobial, and anti-HCV activity of 6-substituted 7-(het)aryl-7-deazapurine ribonucleosides” (J Med Chem, 2014)
